The text below walks through data of ChEMBL document CHEMBL3271935, “Synthesis and biological activity of some broad-spectrum N-acylphenyglycine cephalosporins” (1977).

≈ marks a conversion by molar mass, not a printed value.

The subject of one assay is Staphylococcus aureus. As to the kind of experiment: Antibacterial activity against penicillin G resistant Staphylococcus aureus HH 127 assessed as growth inhibition by two-fold agar dilution method. It counts as functional. A digest of the protocol:
(§1)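 Twofold agar dilution on Trypticase soy agar buffered to pH 6.0. MIC reported in μg/mL.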
For orientation: Agar dilution tests growth on a series of plates holding different concentrations.

The test system of assay [1] is Escherichia coli. The assay can be described thus: Antibacterial activity against Escherichia coli 12140 assessed as growth inhibition by two-fold agar dilution method. It counts as functional. A digest of the protocol: (§2)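 MIC (μg/mL) by twofold agar dilution on Trypticase soy agar buffered to pH 6.0.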
The next assay relates to Klebsiella pneumoniae. As to the kind of experiment: Antibacterial activity against Klebsiella pneumoniae 4200 assessed as growth inhibition by two-fold agar dilution method. It counts as functional. A digest of the protocol: as §2
The next assay deals with Salmonella paratyphi. The assay can be described thus: Antibacterial activity against Salmonella paratyphi ATCC 12176 assessed as growth inhibition by two-fold agar dilution method. It counts as functional, Salmonella enterica subsp. enterica serovar Paratyphi A. The note with it: Salmonella enterica. A digest of the protocol:
as §1

A further assay relates to Klebsiella aerogenes. As to the kind of experiment: Antibacterial activity against Enterobacter aerogenes ATCC 13048 assessed as growth inhibition by two-fold agar dilution method. It counts as functional. A digest of the protocol: as §2
The test system of the next assay is Morganella morganii. The assay can be described thus: Antibacterial activity against indole positive Proteus morganii 179 assessed as growth inhibition by two-fold agar dilution method. It counts as functional. A digest of the protocol:
as §2

For assay [2], the system named is Pseudomonas aeruginosa. As to the kind of experiment: Antibacterial activity against Pseudomonas aeruginosa HH 63 assessed as growth inhibition by two-fold agar dilution method. It counts as functional. A digest of the protocol: as §2
Assay [3] has as its system Escherichia coli. The assay can be described thus: Antibacterial activity against Escherichia coli 12140 infected in sc dosed mouse administered at 1 to 5 hrs measured for 3 days. It counts as functional. The conditions noted are these: Escherichia coli, 12140, sc; read-out: PD50. A digest of the protocol:
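Mice infected intraperitoneally with about 2×10^3 organisms per mouse of E. coli 12140 culture diluted in 5% hog gastric mucin, giving uniformly lethal infection. Fourfold dilutions given subcutaneously in equally divided portions at 1 and 5 h postinfection, five groups per compound. Survivors observed 3 days. PD50 is total dose (mg/kg) protecting 50%, calculated by Litchfield–Wilcoxon method.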

The subject of assay [4] is Pseudomonas aeruginosa. As to the kind of experiment: Antibacterial activity against Pseudomonas aeruginosa 1504 assessed as growth inhibition. It counts as functional. A digest of the protocol: (§3)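 Broth MIC by the standard microtiter technique in unbuffered Mueller-Hinton broth.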
Assay [5] has as its system Pseudomonas aeruginosa. The assay can be described thus: Antibacterial activity against Pseudomonas aeruginosa 1042 assessed as growth inhibition. It counts as functional. A digest of the protocol: as §3
Assay [6] has as its system Pseudomonas aeruginosa. The assay can be described thus: Antibacterial activity against Pseudomonas aeruginosa 219 assessed as growth inhibition. It counts as functional. A digest of the protocol: as §3
Assay [7] concerns Pseudomonas aeruginosa. The assay can be described thus: Antibacterial activity against Pseudomonas aeruginosa 647 assessed as growth inhibition. It counts as functional. A digest of the protocol: as §3
Assay [8] deals with Pseudomonas aeruginosa. The assay can be described thus: Antibacterial activity against Pseudomonas aeruginosa 864 assessed as growth inhibition. It counts as functional. A digest of the protocol:
as §3

For assay [9], the system named is Pseudomonas aeruginosa. As to the kind of experiment: Antibacterial activity against Pseudomonas aeruginosa 1062 assessed as growth inhibition. It counts as functional. A digest of the protocol: as §3
The test system of assay [10] is Pseudomonas aeruginosa. As to the kind of experiment: Antibacterial activity against Pseudomonas aeruginosa 1063 assessed as growth inhibition. It counts as functional. A digest of the protocol: as §3
Assay [11] concerns Pseudomonas aeruginosa. The assay can be described thus: Antibacterial activity against Pseudomonas aeruginosa 1106 assessed as growth inhibition. It counts as functional. A digest of the protocol: as §3

By MIC is commonly meant the lowest concentration that inhibits growth of the organism.

For `Cn1nnnc1SCC1=C(C(=O)[O-])N2C(=O)[C@@H](NC(=O)C(NC(=O)C3OC3C(=O)[O-])c3ccccc3)[C@H]2SC1.[Na+].[Na+]` (mixture of isomers), the MIC in the assay with Staphylococcus aureus amounted to 6.3 µg/mL; with Escherichia coli [1] it was 0.8 µg/mL; in the assay on Klebsiella pneumoniae it was 0.8 µg/mL; in the assay with Salmonella paratyphi, 1.6 µg/mL; with Klebsiella aerogenes, 1.6 µg/mL; with Morganella morganii it was 0.4 µg/mL. The MIC in the assay with Pseudomonas aeruginosa [2] is 50 µg/mL; in the assay on Pseudomonas aeruginosa [4], 63 µg/mL; with Pseudomonas aeruginosa [5], 63 µg/mL; in the assay with Pseudomonas aeruginosa [6], 125 µg/mL; with Pseudomonas aeruginosa [7], 63 µg/mL; with Pseudomonas aeruginosa [8], 500 µg/mL. Also, the MIC with Pseudomonas aeruginosa [9] came out at 63 µg/mL; in the assay on Pseudomonas aeruginosa [10] it was 500 µg/mL; with Pseudomonas aeruginosa [11] it was 500 µg/mL. Also, the ED50 in the assay with Escherichia coli [3] was found to be 7 mg/kg.

In the case of `Cn1nnnc1SCC1=C(C(=O)[O-])N2C(=O)[C@@H](NC(=O)C(NC(=O)[C@@H]3O[C@@H]3C(=O)[O-])c3ccccc3)[C@H]2SC1.[Na+].[Na+]` (mixture of isomers), the MIC with Staphylococcus aureus was 12.5 µg/mL; in the assay on Escherichia coli [1] it was 6.3 µg/mL; in the assay on Klebsiella pneumoniae it was 3.1 µg/mL; in the assay with Salmonella paratyphi, 6.3 µg/mL; in the assay with Klebsiella aerogenes it was 12.5 µg/mL; in the assay on Morganella morganii it was 3.1 µg/mL. Moreover, the minimal inhibitory concentration (MIC) in the assay with Pseudomonas aeruginosa [2] was 200 µg/mL; in the assay on Pseudomonas aeruginosa [4], 500 µg/mL; in the assay on Pseudomonas aeruginosa [5], over 500 µg/mL; in the assay on Pseudomonas aeruginosa [6] it was 500 µg/mL; in the assay with Pseudomonas aeruginosa [7], over 500 µg/mL; in the assay on Pseudomonas aeruginosa [8], 500 µg/mL. Besides, the MIC in the assay on Pseudomonas aeruginosa [9], in the assay with Pseudomonas aeruginosa [10] and with Pseudomonas aeruginosa [11] was over 500 µg/mL each time. For the same molecule, the ED50 in the assay with Escherichia coli [3] came to 35 mg/kg.

For `Cn1nnnc1SCC1=C(C(=O)[O-])N2C(=O)[C@@H](NC(=O)C(NC(=O)C3CCC(C(=O)[O-])O3)c3ccccc3)[C@H]2SC1.[Na+].[Na+]` (mixture of isomers), the minimal inhibitory concentration (MIC) came to 3.1 µg/mL with Staphylococcus aureus; 3.1 µg/mL with Escherichia coli [1]; 1.6 µg/mL in the assay with Klebsiella pneumoniae; 3.1 µg/mL in the assay with Salmonella paratyphi; 3.1 µg/mL in the assay on Klebsiella aerogenes; 1.6 µg/mL in the assay on Morganella morganii. For the same molecule, the MIC was determined as 100 µg/mL in the assay on Pseudomonas aeruginosa [2]; 63 µg/mL in the assay on Pseudomonas aeruginosa [4]; 125 µg/mL in the assay on Pseudomonas aeruginosa [5]; 125 µg/mL in the assay with Pseudomonas aeruginosa [6]; 125 µg/mL with Pseudomonas aeruginosa [7]; 500 µg/mL in the assay on Pseudomonas aeruginosa [8]. The MIC came out at 125 µg/mL with Pseudomonas aeruginosa [9], 250 µg/mL in the assay on Pseudomonas aeruginosa [10] and 500 µg/mL with Pseudomonas aeruginosa [11]. The ED50 in the assay with Escherichia coli [3] is 25 mg/kg.

In the case of `Cn1nnnc1SCC1=C(C(=O)[O-])N2C(=O)[C@@H](NC(=O)C(NC(=O)C3CO3)c3ccccc3)[C@H]2SC1.[Na+]` (mixture of isomers), the MIC was 1.6 µg/mL in the assay with Staphylococcus aureus; 12.5 µg/mL with Escherichia coli [1]; 6.3 µg/mL in the assay on Klebsiella pneumoniae; 6.3 µg/mL in the assay on Salmonella paratyphi; 12.5 µg/mL with Klebsiella aerogenes; 3.1 µg/mL in the assay on Morganella morganii. The MIC was 200 µg/mL with Pseudomonas aeruginosa [2]; 500 µg/mL in the assay with Pseudomonas aeruginosa [4]; over 500 µg/mL with Pseudomonas aeruginosa [5]; over 500 µg/mL in the assay with Pseudomonas aeruginosa [6]; over 500 µg/mL with Pseudomonas aeruginosa [7]; over 500 µg/mL in the assay with Pseudomonas aeruginosa [8]. The MIC in the assay with Pseudomonas aeruginosa [9], with Pseudomonas aeruginosa [10] and in the assay with Pseudomonas aeruginosa [11] was over 500 µg/mL each time. Moreover, the ED50 in the assay on Escherichia coli [3] worked out at 45 mg/kg.

As to `CC1(C)S[C@@H]2[C@H](NC(=O)C(C(=O)O)c3ccccc3)C(=O)N2[C@H]1C(=O)O` (stereo not given in full) [CARBENICILLIN], the MIC in the assay on Staphylococcus aureus is 3.1 µg/mL (≈ 8.19 µM); in the assay on Escherichia coli [1] it was 6.3 µg/mL (≈ 16.6 µM); in the assay on Klebsiella pneumoniae, 6.3 µg/mL (≈ 16.6 µM); with Salmonella paratyphi, 6.3 µg/mL (≈ 16.6 µM); in the assay on Klebsiella aerogenes, 12.5 µg/mL (≈ 33 µM); in the assay on Morganella morganii, 0.8 µg/mL (≈ 2.11 µM). Besides, the MIC with Pseudomonas aeruginosa [2] was 50 µg/mL (≈ 132 µM); with Pseudomonas aeruginosa [4], 63 µg/mL (≈ 166 µM); with Pseudomonas aeruginosa [5], 63 µg/mL (≈ 166 µM); with Pseudomonas aeruginosa [6] it was 63 µg/mL (≈ 166 µM); in the assay on Pseudomonas aeruginosa [7] it was 63 µg/mL (≈ 166 µM); with Pseudomonas aeruginosa [8], 500 µg/mL (≈ 1320 µM). Further, the MIC is 63 µg/mL (≈ 166 µM) with Pseudomonas aeruginosa [9], 63 µg/mL (≈ 166 µM) in the assay on Pseudomonas aeruginosa [10] and 125 µg/mL (≈ 330 µM) with Pseudomonas aeruginosa [11]. In addition, the ED50 in the assay with Escherichia coli [3] is 25 mg/kg.
